# Experimental data as given in ChEMBL document CHEMBL5303300, “EUbOPEN Chemogenomics Library - Multiplex” (2023).
# Where “and” joins values, the source holds several entries; their conditions need not be identical. Equal entries are not always repeated.
# Experiments:
# Assay type in all cases: toxicity, cell-based
# [1] = test system: Fibroblast; assay: Multiplex assay against human fibroblast; conditions: number of replicates 2
# In short: (§1)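 On a CQ1 microscope at 37°C and 5% CO2, live cells were imaged after compound addition. They had been stained at seeding with Hoechst33342, BioTracker Green Microtubule Cytoskeleton Dye, MitoTracker Red and Annexin V Alexa Fluor 680. CellPathfinder machine-learning gating assigned cells to Hoechst high-intensity objects or normal cells, normal cells to healthy, pyknosed or fragmented nuclei, and pyknosed cells to mitotic or apoptotic. Tubulin, mitochondrial-mass and membrane-permeability phenotypes are per cents of healthy-nucleus cells.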
# [2] = test system: HEK-293T; assay: Multiplex assay against HEK293T; conditions: human, number of replicates 2; in short: as §1
# [3] = test system: U2OS; assay: Multiplex assay against U2OS; conditions: human, number of replicates 2; in short: as §1
# [4] = 12 h, 1 µM, compound concentration 1 uM
# [5] = 12 h, 10 µM, compound concentration 10 uM
# [6] = 24 h, 1 µM, compound concentration 1 uM
# [7] = 24 h, 10 µM, compound concentration 10 uM
# [8] = 48 h, 1 µM, compound concentration 1 uM
# [9] = 48 h, 10 µM, compound concentration 10 uM
compound,measurement,setting,value
O=C(NCc1ccc(F)cc1)N1CCN2C(=O)OC(c3ccccc3)(c3ccccc3)C2C1 (configuration not stated),Population Apoptotic (%),[1]; [4],41% and 22%
same,Population Fragmented Nuclei (%),[1]; [4],12% and 10%
same,Population Healthy Nuclei (%),[1]; [4],71% and 75%
same,Population Hoechst High Intensity Objects (%),[1]; [4],0%
same,Population Membrane Permeable-Phenotype (%),[1]; [4],10% and 5%
same,Population Mitochondria Different-Phenotype (%),[1]; [4],2% and 1%
same,Population Mitotic Cells (%),[1]; [4],58% and 77%
same,Population Normal (%),[1]; [4],99%
same,Population Pyknosed Nuclei (%),[1]; [4],15% and 14%
same,Population Tubulin-Different-Phenotype (%),[1]; [4],20% and 13%
same,Total Cell Count,[1]; [4],252
same,Population Apoptotic (%),[1]; [5],58% and 35%
same,Population Fragmented Nuclei (%),[1]; [5],14% and 9%
same,Population Healthy Nuclei (%),[1]; [5],69% and 77%
same,Population Hoechst High Intensity Objects (%),[1]; [5],0%
same,Population Membrane Permeable-Phenotype (%),[1]; [5],9% and 14%
same,Population Mitochondria Different-Phenotype (%),[1]; [5],3%
same,Population Mitotic Cells (%),[1]; [5],41% and 65%
same,Population Normal (%),[1]; [5],100% and 99%
same,Population Pyknosed Nuclei (%),[1]; [5],15% and 12%
same,Population Tubulin-Different-Phenotype (%),[1]; [5],69% and 59%
same,Total Cell Count,[1]; [5],153 and 155
same,Population Apoptotic (%),[1]; [6],59% and 46%
same,Population Fragmented Nuclei (%),[1]; [6],13% and 15%
same,Population Healthy Nuclei (%),[1]; [6],72% and 73%
same,Population Hoechst High Intensity Objects (%),[1]; [6],0%
same,Population Membrane Permeable-Phenotype (%),[1]; [6],6% and 3%
same,Population Mitochondria Different-Phenotype (%),[1]; [6],1% and 0%
same,Population Mitotic Cells (%),[1]; [6],40% and 53%
same,Population Normal (%),[1]; [6],100%
same,Population Pyknosed Nuclei (%),[1]; [6],14% and 10%
same,Population Tubulin-Different-Phenotype (%),[1]; [6],19% and 12%
same,Total Cell Count,[1]; [6],253 and 276
same,Population Apoptotic (%),[1]; [7],65% and 50%
same,Population Fragmented Nuclei (%),[1]; [7],12%
same,Population Healthy Nuclei (%),[1]; [7],68% and 75%
same,Population Hoechst High Intensity Objects (%),[1]; [7],0% and 1%
same,Population Membrane Permeable-Phenotype (%),[1]; [7],7% and 2%
same,Population Mitochondria Different-Phenotype (%),[1]; [7],9% and 7%
same,Population Mitotic Cells (%),[1]; [7],34% and 50%
same,Population Normal (%),[1]; [7],99% and 98%
same,Population Pyknosed Nuclei (%),[1]; [7],19% and 12%
same,Population Tubulin-Different-Phenotype (%),[1]; [7],61% and 48%
same,Total Cell Count,[1]; [7],153 and 151
same,Population Apoptotic (%),[1]; [8],62% and 69%
same,Population Fragmented Nuclei (%),[1]; [8],15% and 10%
same,Population Healthy Nuclei (%),[1]; [8],74% and 79%
same,Population Hoechst High Intensity Objects (%),[1]; [8],0%
same,Population Membrane Permeable-Phenotype (%),[1]; [8],7% and 3%
same,Population Mitochondria Different-Phenotype (%),[1]; [8],0%
same,Population Mitotic Cells (%),[1]; [8],37% and 30%
same,Population Normal (%),[1]; [8],100%
same,Population Pyknosed Nuclei (%),[1]; [8],10% and 9%
same,Population Tubulin-Different-Phenotype (%),[1]; [8],11% and 5%
same,Total Cell Count,[1]; [8],259 and 265
same,Population Apoptotic (%),[1]; [9],45% and 83%
same,Population Fragmented Nuclei (%),[1]; [9],15% and 12%
same,Population Healthy Nuclei (%),[1]; [9],69% and 75%
same,Population Hoechst High Intensity Objects (%),[1]; [9],0% and 1%
same,Population Membrane Permeable-Phenotype (%),[1]; [9],5%
same,Population Mitochondria Different-Phenotype (%),[1]; [9],2%
same,Population Normal (%),[1]; [9],100% and 98%
same,Population Pyknosed Nuclei (%),[1]; [9],15% and 12%
same,Population Tubulin-Different-Phenotype (%),[1]; [9],53% and 43%
same,Total Cell Count,[1]; [9],156 and 150
same,Population Apoptotic (%),[2]; [4],56% and 58%
same,Population Fragmented Nuclei (%),[2]; [4],5% and 3%
same,Population Healthy Nuclei (%),[2]; [4],82% and 77%
same,Population Hoechst High Intensity Objects (%),[2]; [4],8% and 6%
same,Population Membrane Permeable-Phenotype (%),[2]; [4],6% and 1%
same,Population Mitochondria Different-Phenotype (%),[2]; [4],18% and 19%
same,Population Mitotic Cells (%),[2]; [4],43% and 41%
same,Population Normal (%),[2]; [4],91% and 93%
same,Population Pyknosed Nuclei (%),[2]; [4],11% and 19%
same,Population Tubulin-Different-Phenotype (%),[2]; [4],76% and 63%
same,Total Cell Count,[2]; [4],761 and 454
same,Population Apoptotic (%),[2]; [5],72% and 41%
same,Population Fragmented Nuclei (%),[2]; [5],2%
same,Population Healthy Nuclei (%),[2]; [5],75% and 85%
same,Population Hoechst High Intensity Objects (%),[2]; [5],7% and 4%
same,Population Membrane Permeable-Phenotype (%),[2]; [5],5% and 3%
same,Population Mitochondria Different-Phenotype (%),[2]; [5],34% and 53%
same,Population Mitotic Cells (%),[2]; [5],27% and 58%
same,Population Normal (%),[2]; [5],92% and 95%
same,Population Pyknosed Nuclei (%),[2]; [5],21% and 12%
same,Population Tubulin-Different-Phenotype (%),[2]; [5],93% and 97%
same,Total Cell Count,[2]; [5],433 and 482
same,Population Apoptotic (%),[2]; [6],36% and 63%
same,Population Fragmented Nuclei (%),[2]; [6],8% and 5%
same,Population Healthy Nuclei (%),[2]; [6],83%
same,Population Hoechst High Intensity Objects (%),[2]; [6],7% and 9%
same,Population Membrane Permeable-Phenotype (%),[2]; [6],5% and 2%
same,Population Mitochondria Different-Phenotype (%),[2]; [6],4% and 8%
same,Population Mitotic Cells (%),[2]; [6],63% and 36%
same,Population Normal (%),[2]; [6],92% and 90%
same,Population Pyknosed Nuclei (%),[2]; [6],7% and 11%
same,Population Tubulin-Different-Phenotype (%),[2]; [6],51% and 38%
same,Total Cell Count,[2]; [6],1157 and 707
same,Population Apoptotic (%),[2]; [7],70% and 54%
same,Population Fragmented Nuclei (%),[2]; [7],2% and 4%
same,Population Healthy Nuclei (%),[2]; [7],83% and 85%
same,Population Hoechst High Intensity Objects (%),[2]; [7],9% and 5%
same,Population Membrane Permeable-Phenotype (%),[2]; [7],6% and 3%
same,Population Mitochondria Different-Phenotype (%),[2]; [7],31% and 55%
same,Population Mitotic Cells (%),[2]; [7],29% and 45%
same,Population Normal (%),[2]; [7],90% and 94%
same,Population Pyknosed Nuclei (%),[2]; [7],14% and 10%
same,Population Tubulin-Different-Phenotype (%),[2]; [7],90% and 94%
same,Total Cell Count,[2]; [7],529 and 537
same,Population Fragmented Nuclei (%),[2]; [8],16% and 10%
same,Population Healthy Nuclei (%),[2]; [8],80% and 86%
same,Population Hoechst High Intensity Objects (%),[2]; [8],9%
same,Population Membrane Permeable-Phenotype (%),[2]; [8],8% and 3%
same,Population Mitochondria Different-Phenotype (%),[2]; [8],0% and 1%
same,Population Mitotic Cells (%),[2]; [8],91% and 68%
same,Population Normal (%),[2]; [8],90%
same,Population Pyknosed Nuclei (%),[2]; [8],2% and 3%
same,Population Tubulin-Different-Phenotype (%),[2]; [8],30% and 21%
same,Total Cell Count,[2]; [8],2926 and 1423
same,Population Apoptotic (%),[2]; [9],45% and 43%
same,Population Fragmented Nuclei (%),[2]; [9],5% and 8%
same,Population Healthy Nuclei (%),[2]; [9],87% and 85%
same,Population Hoechst High Intensity Objects (%),[2]; [9],6%
same,Population Membrane Permeable-Phenotype (%),[2]; [9],6% and 10%
same,Population Mitochondria Different-Phenotype (%),[2]; [9],39% and 15%
same,Population Mitotic Cells (%),[2]; [9],55% and 56%
same,Population Normal (%),[2]; [9],93%
same,Population Pyknosed Nuclei (%),[2]; [9],6% and 5%
same,Population Tubulin-Different-Phenotype (%),[2]; [9],93% and 82%
same,Total Cell Count,[2]; [9],655 and 824
same,Population Apoptotic (%),[3]; [4],80% and 46%
same,Population Fragmented Nuclei (%),[3]; [4],11% and 2%
same,Population Healthy Nuclei (%),[3]; [4],69% and 86%
same,Population Hoechst High Intensity Objects (%),[3]; [4],3% and 0%
same,Population Membrane Permeable-Phenotype (%),[3]; [4],0% and 3%
same,Population Mitochondria Different-Phenotype (%),[3]; [4],0% and 1%
same,Population Mitotic Cells (%),[3]; [4],20% and 53%
same,Population Normal (%),[3]; [4],96% and 100%
same,Population Pyknosed Nuclei (%),[3]; [4],19% and 10%
same,Population Tubulin-Different-Phenotype (%),[3]; [4],61% and 62%
same,Population Apoptotic (%),[3]; [5],62% and 43%
same,Population Fragmented Nuclei (%),[3]; [5],7% and 4%
same,Population Healthy Nuclei (%),[3]; [5],71% and 86%
same,Population Hoechst High Intensity Objects (%),[3]; [5],0%
same,Population Membrane Permeable-Phenotype (%),[3]; [5],22% and 24%
same,Population Mitochondria Different-Phenotype (%),[3]; [5],22% and 17%
same,Population Mitotic Cells (%),[3]; [5],37% and 56%
same,Population Normal (%),[3]; [5],100% and 99%
same,Population Pyknosed Nuclei (%),[3]; [5],21% and 9%
same,Population Tubulin-Different-Phenotype (%),[3]; [5],88% and 60%
same,Population Apoptotic (%),[3]; [6],47% and 81%
same,Population Fragmented Nuclei (%),[3]; [6],2% and 8%
same,Population Healthy Nuclei (%),[3]; [6],88% and 58%
same,Population Hoechst High Intensity Objects (%),[3]; [6],0% and 2%
same,Population Membrane Permeable-Phenotype (%),[3]; [6],2% and 5%
same,Population Mitochondria Different-Phenotype (%),[3]; [6],0%
same,Population Mitotic Cells (%),[3]; [6],52% and 18%
same,Population Normal (%),[3]; [6],100% and 97%
same,Population Tubulin-Different-Phenotype (%),[3]; [6],72% and 45%
same,Population Apoptotic (%),[3]; [7],75% and 72%
same,Population Fragmented Nuclei (%),[3]; [7],2% and 6%
same,Population Healthy Nuclei (%),[3]; [7],64% and 78%
same,Population Hoechst High Intensity Objects (%),[3]; [7],0%
same,Population Membrane Permeable-Phenotype (%),[3]; [7],37% and 16%
same,Population Mitochondria Different-Phenotype (%),[3]; [7],45% and 36%
same,Population Mitotic Cells (%),[3]; [7],25% and 28%
same,Population Normal (%),[3]; [7],100%
same,Population Pyknosed Nuclei (%),[3]; [7],32% and 15%
same,Population Tubulin-Different-Phenotype (%),[3]; [7],83% and 53%
same,Population Apoptotic (%),[3]; [8],37% and 90%
same,Population Healthy Nuclei (%),[3]; [8],90% and 62%
same,Population Hoechst High Intensity Objects (%),[3]; [8],0% and 1%
same,Population Membrane Permeable-Phenotype (%),[3]; [8],1% and 9%
same,Population Mitochondria Different-Phenotype (%),[3]; [8],0%
same,Population Normal (%),[3]; [8],100% and 98%
same,Population Pyknosed Nuclei (%),[3]; [8],6% and 18%
same,Population Tubulin-Different-Phenotype (%),[3]; [8],86% and 48%
same,Population Apoptotic (%),[3]; [9],75% and 73%
same,Population Fragmented Nuclei (%),[3]; [9],7% and 5%
same,Population Healthy Nuclei (%),[3]; [9],57% and 75%
same,Population Hoechst High Intensity Objects (%),[3]; [9],0%
same,Population Membrane Permeable-Phenotype (%),[3]; [9],12% and 20%
same,Population Mitochondria Different-Phenotype (%),[3]; [9],37% and 19%
same,Population Mitotic Cells (%),[3]; [9],25% and 26%
same,Population Normal (%),[3]; [9],100%
same,Population Pyknosed Nuclei (%),[3]; [9],35% and 18%
same,Population Tubulin-Different-Phenotype (%),[3]; [9],68% and 42%
